# In ChEMBL document CHEMBL5058577, “EUbOPEN Chemogenomics Library 2 (Multiplex)” (2022):
# System: Fibroblast
# Assay: Multiplex assay against human fibroblast
# Type: toxicity, cell-based
# Outline: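 At seeding, live cells were stained with Hoechst33342, BioTracker Green Microtubule Cytoskeleton Dye, MitoTracker Red and Annexin V Alexa Fluor 680. After compound addition they were imaged on a CQ1 microscope at 37°C and 5% CO2, and CellPathfinder machine-learning gating sorted them into Hoechst high-intensity objects or normal cells, with normal cells further split into healthy, pyknosed or fragmented nuclei and pyknosed cells into mitotic or apoptotic. Tubulin, mitochondrial-mass and membrane-permeability phenotypes are given as per cents of cells with healthy nuclei.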
# [1] = 12 h, 1 µM, compound concentration 1 uM, replicate 1
# [2] = 12 h, 1 µM, compound concentration 1 uM, replicate 2
# [3] = 12 h, 10 µM, compound concentration 10 uM, replicate 1
# [4] = 12 h, 10 µM, compound concentration 10 uM, replicate 2
# [5] = 24 h, 1 µM, compound concentration 1 uM, replicate 1
# [6] = 24 h, 1 µM, compound concentration 1 uM, replicate 2
# [7] = 24 h, 10 µM, compound concentration 10 uM, replicate 1
# [8] = 24 h, 10 µM, compound concentration 10 uM, replicate 2
# [9] = 48 h, 1 µM, compound concentration 1 uM, replicate 1
# [10] = 48 h, 1 µM, compound concentration 1 uM, replicate 2
# [11] = 48 h, 10 µM, compound concentration 10 uM, replicate 1
# [12] = 48 h, 10 µM, compound concentration 10 uM, replicate 2
compound,measurement,setting,value
Cc1ccccc1C(=O)Nc1ccc(C(=O)N2CCCC(N(C)C)c3ccccc32)cc1.Cl (centres undefined),Population Apoptotic (%),[1],52%
same,Population Fragmented Nuclei (%),[1],16%
same,Population Healthy Nuclei (%),[1],71%
same,Population Hoechst High Intensity Objects (%),[1],0%
same,Population Membrane Permeable-Phenotype (%),[1],0%
same,Population Mitochondria Different-Phenotype (%),[1],5%
same,Population Mitotic Cells (%),[1],47%
same,Population Normal (%),[1],100%
same,Population Pyknosed Nuclei (%),[1],12%
same,Population Tubulin-Different-Phenotype (%),[1],31%
same,Total Cell Count,[1],167
same,Population Apoptotic (%),[2],36%
same,Population Fragmented Nuclei (%),[2],22%
same,Population Healthy Nuclei (%),[2],55%
same,Population Hoechst High Intensity Objects (%),[2],1%
same,Population Membrane Permeable-Phenotype (%),[2],10%
same,Population Mitochondria Different-Phenotype (%),[2],3%
same,Population Mitotic Cells (%),[2],63%
same,Population Normal (%),[2],98%
same,Population Pyknosed Nuclei (%),[2],21%
same,Population Tubulin-Different-Phenotype (%),[2],45%
same,Total Cell Count,[2],155
same,Population Apoptotic (%),[3],58%
same,Population Fragmented Nuclei (%),[3],26%
same,Population Healthy Nuclei (%),[3],50%
same,Population Hoechst High Intensity Objects (%),[3],1%
same,Population Membrane Permeable-Phenotype (%),[3],1%
same,Population Mitochondria Different-Phenotype (%),[3],12%
same,Population Mitotic Cells (%),[3],41%
same,Population Normal (%),[3],98%
same,Population Pyknosed Nuclei (%),[3],22%
same,Population Tubulin-Different-Phenotype (%),[3],70%
same,Total Cell Count,[3],108
same,Population Apoptotic (%),[4],45%
same,Population Fragmented Nuclei (%),[4],29%
same,Population Healthy Nuclei (%),[4],47%
same,Population Hoechst High Intensity Objects (%),[4],4%
same,Population Membrane Permeable-Phenotype (%),[4],4%
same,Population Mitotic Cells (%),[4],54%
same,Population Normal (%),[4],95%
same,Population Pyknosed Nuclei (%),[4],23%
same,Population Tubulin-Different-Phenotype (%),[4],61%
same,Total Cell Count,[4],109
same,Population Apoptotic (%),[5],38%
same,Population Fragmented Nuclei (%),[5],15%
same,Population Healthy Nuclei (%),[5],76%
same,Population Hoechst High Intensity Objects (%),[5],1%
same,Population Membrane Permeable-Phenotype (%),[5],0%
same,Population Mitochondria Different-Phenotype (%),[5],8%
same,Population Mitotic Cells (%),[5],61%
same,Population Normal (%),[5],98%
same,Population Pyknosed Nuclei (%),[5],8%
same,Population Tubulin-Different-Phenotype (%),[5],30%
same,Total Cell Count,[5],160
same,Population Apoptotic (%),[6],43%
same,Population Fragmented Nuclei (%),[6],28%
same,Population Healthy Nuclei (%),[6],49%
same,Population Hoechst High Intensity Objects (%),[6],5%
same,Population Membrane Permeable-Phenotype (%),[6],8%
same,Population Mitochondria Different-Phenotype (%),[6],2%
same,Population Mitotic Cells (%),[6],56%
same,Population Normal (%),[6],94%
same,Population Pyknosed Nuclei (%),[6],21%
same,Population Tubulin-Different-Phenotype (%),[6],50%
same,Total Cell Count,[6],157
same,Population Apoptotic (%),[7],58%
same,Population Fragmented Nuclei (%),[7],30%
same,Population Healthy Nuclei (%),[7],58%
same,Population Hoechst High Intensity Objects (%),[7],1%
same,Population Membrane Permeable-Phenotype (%),[7],0%
same,Population Mitochondria Different-Phenotype (%),[7],12%
same,Population Mitotic Cells (%),[7],41%
same,Population Normal (%),[7],98%
same,Population Pyknosed Nuclei (%),[7],11%
same,Population Tubulin-Different-Phenotype (%),[7],68%
same,Total Cell Count,[7],111
same,Population Apoptotic (%),[8],57%
same,Population Fragmented Nuclei (%),[8],37%
same,Population Healthy Nuclei (%),[8],42%
same,Population Hoechst High Intensity Objects (%),[8],4%
same,Population Membrane Permeable-Phenotype (%),[8],9%
same,Population Mitochondria Different-Phenotype (%),[8],11%
same,Population Mitotic Cells (%),[8],42%
same,Population Normal (%),[8],95%
same,Population Pyknosed Nuclei (%),[8],20%
same,Population Tubulin-Different-Phenotype (%),[8],72%
same,Total Cell Count,[8],107
same,Population Apoptotic (%),[9],33%
same,Population Fragmented Nuclei (%),[9],13%
same,Population Healthy Nuclei (%),[9],79%
same,Population Hoechst High Intensity Objects (%),[9],3%
same,Population Membrane Permeable-Phenotype (%),[9],0%
same,Population Mitochondria Different-Phenotype (%),[9],4%
same,Population Mitotic Cells (%),[9],66%
same,Population Normal (%),[9],96%
same,Population Pyknosed Nuclei (%),[9],7%
same,Population Tubulin-Different-Phenotype (%),[9],28%
same,Total Cell Count,[9],158
same,Population Apoptotic (%),[10],53%
same,Population Fragmented Nuclei (%),[10],32%
same,Population Healthy Nuclei (%),[10],50%
same,Population Membrane Permeable-Phenotype (%),[10],8%
same,Population Mitochondria Different-Phenotype (%),[10],5%
same,Population Mitotic Cells (%),[10],46%
same,Population Pyknosed Nuclei (%),[10],17%
same,Population Tubulin-Different-Phenotype (%),[10],54%
same,Total Cell Count,[10],155
same,Population Apoptotic (%),[11],91%
same,Population Fragmented Nuclei (%),[11],24%
same,Population Healthy Nuclei (%),[11],60%
same,Population Hoechst High Intensity Objects (%),[11],7%
same,Population Membrane Permeable-Phenotype (%),[11],0%
same,Population Mitochondria Different-Phenotype (%),[11],12%
same,Population Mitotic Cells (%),[11],8%
same,Population Normal (%),[11],92%
same,Population Pyknosed Nuclei (%),[11],14%
same,Population Tubulin-Different-Phenotype (%),[11],51%
same,Total Cell Count,[11],88
same,Population Apoptotic (%),[12],73%
same,Population Fragmented Nuclei (%),[12],43%
same,Population Healthy Nuclei (%),[12],43%
same,Population Hoechst High Intensity Objects (%),[12],3%
same,Population Membrane Permeable-Phenotype (%),[12],8%
same,Population Mitochondria Different-Phenotype (%),[12],14%
same,Population Mitotic Cells (%),[12],26%
same,Population Normal (%),[12],96%
same,Population Pyknosed Nuclei (%),[12],13%
same,Population Tubulin-Different-Phenotype (%),[12],70%
same,Total Cell Count,[12],113
N#Cc1c(N)nc(SCc2csc(-c3ccc(Cl)cc3)n2)c(C#N)c1-c1ccc(OCCO)cc1 [CAPADENOSON],Population Apoptotic (%),[1],43%
same,Population Fragmented Nuclei (%),[1],8%
same,Population Healthy Nuclei (%),[1],80%
same,Population Hoechst High Intensity Objects (%),[1],2%
same,Population Membrane Permeable-Phenotype (%),[1],0%
same,Population Mitochondria Different-Phenotype (%),[1],10%
same,Population Mitotic Cells (%),[1],56%
same,Population Normal (%),[1],97%
same,Population Pyknosed Nuclei (%),[1],11%
same,Population Tubulin-Different-Phenotype (%),[1],38%
same,Total Cell Count,[1],139
same,Population Apoptotic (%),[2],27%
same,Population Fragmented Nuclei (%),[2],30%
same,Population Healthy Nuclei (%),[2],43%
same,Population Hoechst High Intensity Objects (%),[2],1%
same,Population Membrane Permeable-Phenotype (%),[2],5%
same,Population Mitochondria Different-Phenotype (%),[2],11%
same,Population Mitotic Cells (%),[2],72%
same,Population Normal (%),[2],98%
same,Population Pyknosed Nuclei (%),[2],25%
same,Population Tubulin-Different-Phenotype (%),[2],55%
same,Total Cell Count,[2],157
same,Population Apoptotic (%),[3],31%
same,Population Fragmented Nuclei (%),[3],23%
same,Population Healthy Nuclei (%),[3],50%
same,Population Hoechst High Intensity Objects (%),[3],1%
same,Population Membrane Permeable-Phenotype (%),[3],0%
same,Population Mitochondria Different-Phenotype (%),[3],10%
same,Population Mitotic Cells (%),[3],68%
same,Population Normal (%),[3],98%
same,Population Pyknosed Nuclei (%),[3],25%
same,Population Tubulin-Different-Phenotype (%),[3],80%
same,Total Cell Count,[3],172
same,Population Apoptotic (%),[4],41%
same,Population Fragmented Nuclei (%),[4],41%
same,Population Healthy Nuclei (%),[4],29%
same,Population Hoechst High Intensity Objects (%),[4],8%
same,Population Membrane Permeable-Phenotype (%),[4],20%
same,Population Mitochondria Different-Phenotype (%),[4],14%
same,Population Mitotic Cells (%),[4],58%
same,Population Normal (%),[4],91%
same,Population Pyknosed Nuclei (%),[4],29%
same,Population Tubulin-Different-Phenotype (%),[4],97%
same,Total Cell Count,[4],128
same,Population Apoptotic (%),[5],72%
same,Population Fragmented Nuclei (%),[5],11%
same,Population Healthy Nuclei (%),[5],80%
same,Population Hoechst High Intensity Objects (%),[5],1%
same,Population Membrane Permeable-Phenotype (%),[5],0%
same,Population Mitochondria Different-Phenotype (%),[5],5%
same,Population Mitotic Cells (%),[5],27%
same,Population Normal (%),[5],98%
same,Population Pyknosed Nuclei (%),[5],8%
same,Population Tubulin-Different-Phenotype (%),[5],34%
same,Total Cell Count,[5],139
same,Population Apoptotic (%),[6],48%
same,Population Fragmented Nuclei (%),[6],35%
same,Population Healthy Nuclei (%),[6],44%
same,Population Hoechst High Intensity Objects (%),[6],4%
same,Population Membrane Permeable-Phenotype (%),[6],6%
same,Population Mitochondria Different-Phenotype (%),[6],20%
same,Population Mitotic Cells (%),[6],51%
same,Population Normal (%),[6],95%
same,Population Pyknosed Nuclei (%),[6],20%
same,Population Tubulin-Different-Phenotype (%),[6],71%
same,Total Cell Count,[6],148
same,Population Apoptotic (%),[7],38%
same,Population Fragmented Nuclei (%),[7],26%
same,Population Healthy Nuclei (%),[7],52%
same,Population Hoechst High Intensity Objects (%),[7],2%
same,Population Membrane Permeable-Phenotype (%),[7],0%
same,Population Mitochondria Different-Phenotype (%),[7],26%
same,Population Mitotic Cells (%),[7],61%
same,Population Normal (%),[7],97%
same,Population Pyknosed Nuclei (%),[7],20%
same,Population Tubulin-Different-Phenotype (%),[7],67%
same,Total Cell Count,[7],179
same,Population Apoptotic (%),[8],41%
same,Population Fragmented Nuclei (%),[8],43%
same,Population Healthy Nuclei (%),[8],28%
same,Population Hoechst High Intensity Objects (%),[8],6%
same,Population Membrane Permeable-Phenotype (%),[8],17%
same,Population Mitochondria Different-Phenotype (%),[8],25%
same,Population Mitotic Cells (%),[8],58%
same,Population Normal (%),[8],93%
same,Population Pyknosed Nuclei (%),[8],27%
same,Population Tubulin-Different-Phenotype (%),[8],94%
same,Total Cell Count,[8],131
same,Population Apoptotic (%),[9],88%
same,Population Fragmented Nuclei (%),[9],16%
same,Population Healthy Nuclei (%),[9],77%
same,Population Hoechst High Intensity Objects (%),[9],2%
same,Population Membrane Permeable-Phenotype (%),[9],0%
same,Population Mitochondria Different-Phenotype (%),[9],7%
same,Population Mitotic Cells (%),[9],11%
same,Population Normal (%),[9],97%
same,Population Pyknosed Nuclei (%),[9],6%
same,Population Tubulin-Different-Phenotype (%),[9],37%
same,Total Cell Count,[9],147
same,Population Apoptotic (%),[10],69%
same,Population Fragmented Nuclei (%),[10],38%
same,Population Healthy Nuclei (%),[10],43%
same,Population Membrane Permeable-Phenotype (%),[10],6%
same,Population Mitochondria Different-Phenotype (%),[10],12%
same,Population Mitotic Cells (%),[10],30%
same,Population Pyknosed Nuclei (%),[10],17%
same,Population Tubulin-Different-Phenotype (%),[10],60%
same,Total Cell Count,[10],151
same,Population Apoptotic (%),[11],81%
same,Population Fragmented Nuclei (%),[11],32%
same,Population Healthy Nuclei (%),[11],53%
same,Population Hoechst High Intensity Objects (%),[11],2%
same,Population Membrane Permeable-Phenotype (%),[11],0%
same,Population Mitochondria Different-Phenotype (%),[11],32%
same,Population Mitotic Cells (%),[11],18%
same,Population Normal (%),[11],97%
same,Population Pyknosed Nuclei (%),[11],14%
same,Population Tubulin-Different-Phenotype (%),[11],78%
same,Total Cell Count,[11],187
same,Population Apoptotic (%),[12],36%
same,Population Fragmented Nuclei (%),[12],57%
same,Population Healthy Nuclei (%),[12],29%
same,Population Hoechst High Intensity Objects (%),[12],0%
same,Population Membrane Permeable-Phenotype (%),[12],11%
same,Population Mitochondria Different-Phenotype (%),[12],30%
same,Population Mitotic Cells (%),[12],63%
same,Population Normal (%),[12],100%
same,Population Pyknosed Nuclei (%),[12],13%
same,Population Tubulin-Different-Phenotype (%),[12],95%
same,Total Cell Count,[12],142
